Residues, ends and D or L forms follow the SMILES beside them.
Key:
Type in all cases: cell-based, human
EA.hy926 cells = test: Cell viability by MTT assay; conditions: 62.5, 125 and 250 µM, up to 250 µM; presence or absence of Ang II (1 µM); 24 h
In short: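 EA.hy926 cells were grown in DMEM with 10% FBS, penicillin and streptomycin at 37°C in 5% CO2. Cells were treated with Ang II (1 µM) plus test compound (62.5, 125 or 250 µM) for 24 h at 37°C, then with MTT for 4 h. Plates were spun and formazan was dissolved in DMSO, read at 540 nm. Data are mean ± SD of at least 3 experiments, compared by unpaired t-test.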

[1] = tested on: NO production in Ang II-stimulated EA.hy926 cells; test: NO production; conditions: Ang II alone (1 µM, 24 h), compared with the untreated cells
In short: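 EA.hy926 cells were incubated with test compound and Ang II for 24 h. Nitrite in the medium was taken as the NO indicator. Medium was mixed 1:1 with Griess reagent (1% sulfanilamide, 0.1% naphthylethylenediamine dihydrochloride in 2.5% phosphoric acid) for 10 min at room temperature and read at 540 nm, with fresh medium as blank. Data are mean ± SD, at least 3 experiments.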

[2] = tested on: intracellular ROS in Ang II-stimulated EA.hy926 cells; test: Intracellular ROS generation; conditions: Ang II alone (1 µM, 30 min), compared with the untreated cells
In short: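 Cells were seeded for 24 h, then pre-treated with test compound for 30 min. Ang II (1 µM) was added for a further 30 min at 37°C. Cells were loaded with 40 µM carboxy-DCFH-DA, and DCF fluorescence plus DAPI were imaged by fluorescence microscopy.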

[3] = tested on: iNOS expression in Ang II-stimulated EA.hy926 cells; test: iNOS expression by western blot; conditions: 24 h
In short: (§1)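 Ang II-stimulated EA.hy926 cells were lysed for 60 min in Tris/EDTA/NP-40 buffer with phosphatase and protease inhibitors, and protein was measured by BCA. Each lane took 40 µg protein on SDS-PAGE, transferred to nitrocellulose and blocked 2 h in 5% milk/TBS-T. Primary antibodies (1:1,000) were applied overnight at 4°C and secondaries at 1:3,000, with ECL detection and densitometry. Data are mean ± SD, at least 3 experiments.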

[4] = tested on: ET-1 expression in Ang II-stimulated EA.hy926 cells; test: ET-1 expression by western blot; conditions: 24 h
In short: as §1

[5] = tested on: p38 MAPK phosphorylation in EA.hy926 cells; test: Phosphorylation of p38 MAPK by western blot; conditions: 30 min
In short: as §1

[6] = tested on: ERK phosphorylation in EA.hy926 cells; test: Phosphorylation of ERK by western blot; conditions: 30 min
In short: as §1

[7] = tested on: JNK phosphorylation in EA.hy926 cells; test: Phosphorylation of JNK by western blot; conditions: 30 min
In short: as §1

## CSCC[C@H](NC(=O)[C@@H](N)[C@@H](C)O)C(=O)N[C@@H](CCC(=O)O)C(=O)N1CCC[C@H]1C(=O)NCC(=O)N[C@@H](CCCCN)C(=O)N1CCC[C@H]1C(=O)O [purified peptide, Thr-Met-Glu-Pro-Gly-Lys-Pro] (H-TMEPGKP-OH)
EA.hy926 cells
  cytotoxic effect (MTT): No significant toxic effects

## angiotensin II (DRVYIHPF; Angiotensin-2; UniProt P01019 25-32, looked up) [Ang II]
[1]
  NO generation, Ang II alone: markedly induced NO generation
[2]
  ROS fluorescence intensity, Ang II alone: increased markedly
[3]
  iNOS expression, Ang II alone: markedly increased
[4]
  ET-1 expression, Ang II alone: markedly increased
[5]
  phosphorylated p38 MAPK, Ang II alone: elevated
[6]
  phosphorylated ERK, Ang II alone: elevated
[7]
  phosphorylated JNK, Ang II alone: elevated

— publication PMC5403476 (International Journal of Molecular Medicine, 2017)
